# Diaph inh CS – diaphorase inhibitors and chemical oxidizers, primary screen, counter-screen for diaphorase-coupled primary assays, biochemical, uHTS, resorufin fluorescence; diaphorase resazurin-to-resorufin fluorescence, NADH, 16 min; bacterial (C. kluyveri) enzyme, not human; inhibition, % at 20 µM; 190,000 tested, 0.69% active; AID 1217, 2008;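 active means primary screen inhibition at 20 µM above a set limit, cut at about 50% in these data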;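 further: plate controls were DMSO with full reaction for no effect and wells lacking NADH for full effect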
#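 Detection: fluorescence of resorufin formed from resazurin, Ex 544/Em 590 nm; test system: Clostridium kluyveri diaphorase enzyme; amount: 0.14 U/mL diaphorase, enzyme working solution; times: 16-min room-temperature incubation before reading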
# p97 ATPase inh – inhibitors of human p97 ATPase, primary screen, biochemical | Transitional endoplasmic reticulum ATPase (Homo sapiens), P55072 | recombinant p97 ATPase, Kinase-Glo ATP luminescence, 3 h | inhibition, % at 8 µM | 220,000 tested, 0.42% active | AID 1481, 2009; in the data active means inhibition above about 15%;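 further: 0% = DMSO vehicle and 100% = wells lacking enzyme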
# Target sequence (P55072 whole entry, looked up): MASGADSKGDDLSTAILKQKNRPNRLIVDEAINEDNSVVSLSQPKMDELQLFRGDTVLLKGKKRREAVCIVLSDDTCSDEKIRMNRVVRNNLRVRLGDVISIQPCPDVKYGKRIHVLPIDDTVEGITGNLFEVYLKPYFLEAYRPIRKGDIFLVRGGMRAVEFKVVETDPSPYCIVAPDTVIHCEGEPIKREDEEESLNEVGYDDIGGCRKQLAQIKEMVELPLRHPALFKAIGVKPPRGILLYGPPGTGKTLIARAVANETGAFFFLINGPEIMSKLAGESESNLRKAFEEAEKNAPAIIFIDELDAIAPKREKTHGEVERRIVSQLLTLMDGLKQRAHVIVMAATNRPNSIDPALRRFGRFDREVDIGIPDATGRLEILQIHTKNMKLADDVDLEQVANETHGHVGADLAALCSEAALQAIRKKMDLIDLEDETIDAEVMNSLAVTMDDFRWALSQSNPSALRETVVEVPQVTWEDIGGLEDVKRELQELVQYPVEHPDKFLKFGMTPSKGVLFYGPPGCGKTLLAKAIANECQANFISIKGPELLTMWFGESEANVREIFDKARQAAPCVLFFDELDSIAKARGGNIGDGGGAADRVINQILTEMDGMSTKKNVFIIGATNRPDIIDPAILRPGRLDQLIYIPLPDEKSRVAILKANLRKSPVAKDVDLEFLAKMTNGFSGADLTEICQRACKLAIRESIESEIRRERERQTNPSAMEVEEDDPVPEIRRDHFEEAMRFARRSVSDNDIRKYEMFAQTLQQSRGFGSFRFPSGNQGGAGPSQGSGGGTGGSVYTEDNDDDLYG
# G6PDH counter – L. mesenteroides G6PDH inhibitors, counter-screen for G6PDH-coupled screening assays, biochemical, Leuconostoc mesenteroides enzyme | 200,000 tested, 0.12% active | inhibition, % at 5 µM | glucose-6-phosphate dehydrogenase [Leuconostoc mesenteroides] | Purified L. mesenteroides G6PDH, diaphorase/resazurin coupled fluorescence, 45 min | AID 1020, 2008; in the data active means inhibition above about 50%
# UBC9 SUMO inh – inhibitors of in vitro SUMOylation cascade, primary screen, biochemical, HTRF, uHTS. SUMO-conjugating enzyme UBC9 (Homo sapiens), P63279. HTRF SUMOylation assay, SAE1/SAE2 + UBC9. inhibition, % at 35 µM. 290,000 tested, 0.36% active. AID 2006, 2009; in the data active means inhibition above about 50%, passing the limit was not always enough
# HKDC1 inh – HKDC1 hexokinase inhibitors, primary screen, biochemical, fluorescence, uHTS. inhibition, % at 20 µM. Q2TB90. recombinant HKDC1, G6PDH/diaphorase resazurin coupled fluorescence. 340,000 tested, 0.16% active. AID 493160, 2011;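 active means inhibition above about 35% when tested at 20 µM, limit read from the data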;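 further: plate controls were DMSO wells with enzyme for no effect and DMSO wells lacking enzyme for full effect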
#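 Assay system: recombinant HKDC1 hexokinase; detection: coupled resazurin fluorescence, excitation 525 nm, emission 613 nm; benchmarks: DMSO-plus-enzyme-mix negative control, buffer-substituted positive control; compound dosing: single 20 µM dose; schedule: 90 min at room temperature in dark; also added: glucose plus 1 mM ATP as hexokinase substrates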
# p97 inh conf – p97 ATPase inhibitors, retest, confirmation, biochemical; inhibition, % at 8 µM; recombinant p97 ATPase, Kinase-Glo ATP luminescence; AID 1517, 2009; 760 tested, 44% active; shares compounds with p97 ATPase inh;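 active means percent inhibition of p97 ATPase above a set limit, the primary screen's mean plus 3 SD, cut at about 15% in these data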;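 further: 0% = DMSO wells and 100% = wells lacking p97 protein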
# Starred values were filed as active, the others as inactive; ? = inconclusive; . = no result shown. Rows were chosen to be rich in hits. Some 0.95% of all compounds tested hit in one or more screens of this group.
SMILES,Diaph inh CS,p97 ATPase inh,G6PDH counter,UBC9 SUMO inh,HKDC1 inh,p97 inh conf
CCCOc1ccc(CNC(=O)c2ccc3nc(N4CCOCC4)sc3c2)cc1,.,.,.,4,-7,.
CC(C)c1ccc2c(c1)CCC1C(C)(CN)CCCC21C (centres undefined),.,22*,.,-16,1,14
Cc1ccc(C(C(=O)NCc2ccco2)N(C(=O)Cn2nnc3ccccc32)c2ccccc2)o1 (centres undefined),19,16*,1,2,-9,8
COC(=O)C(CCSC)NS(=O)(=O)c1ccc(Cl)cc1 (centres undefined),12,4,9,5,-10,.
CCOC(=O)CC1CCCCN1C(=O)c1cc(COc2cccc3cnccc23)on1 (centres undefined),.,.,.,21,1,.
O=C1/C(=C/C=C/c2ccco2)SC(=S)N1c1ccc(O)cc1,.,58*,.,64*,6,31*
O=C(COc1ccc(-c2nnco2)cc1)Nc1cc([N+](=O)[O-])ccc1F,.,.,.,.,4,.
CCOC(=O)c1c(C)oc2c1c(CN1CCN(C(=O)OCC)CC1)c(O)c1ccccc12,36,-2,40,4,12,.
COc1ccc(NC(=O)CN2CCN(CC(=O)Nc3ccccc3OC)CC2)c(OC)c1,.,.,.,-1,-1,.
COc1ccccc1C(=O)NCCCCNC(=O)c1ccccc1OC,.,.,.,.,-7,.
Cc1ccsc1C=Nc1ccc(O)cc1,40,25*,34,.,24,3
O=c1c2c3nc4ccccc4nc3n(Cc3ccccc3)c2ncn1Cc1ccco1,16,16*,8,30,12,34*
Cc1ccc(-n2nc(C)c3c2OC(N)=C(C#N)C3c2ccc(F)cc2)cc1 (centres undefined),9,20*,2,6,-6,2
Cc1ccccc1NC(=O)C(Cl)=C(Cl)Cl,-6,27*,6,4,-9,36*
O=C(O)c1ccc2nc(-c3ccco3)c(-c3ccco3)nc2c1,84*,26*,43,?,12,1
C[C@H](O)Cc1cn(-c2cc3cc(C#Cc4ccsc4)ccc3oc2=O)nn1,.,.,.,.,-9,.
CC(=O)N(/N=C1\Sc2ccccc2C1=O)c1ccccc1C,8,18*,4,40,-1,25*
Nc1c(N)c2ccccc2oc1=O,11,-1,0,-3,-5,.
CCn1nc([N+](=O)[O-])c(C(C#N)c2nc3cc(C(F)(F)F)ccc3s2)c(Cl)c1=O (centres undefined),24,35*,7,30,2,42*
C=CCNC(=S)Nc1ccc2nsnc2c1,49,29*,25,99*,7,1
Cc1cccc(C(=O)OCC(=O)N(C)c2ccccc2)c1C,.,.,.,8,-5,.
Cc1ccc2oc(-c3ccccc3C(=O)O)cc(=O)c2c1,14,4,2,24,-9,.
CCCCn1c(NC(=O)c2ccco2)c(S(=O)(=O)c2ccc(C)cc2)c2nc3ccccc3nc21,69*,27*,38,100*,8,8
CNC(=O)Cn1ncc2c(C)n(Cc3ccc(C)cc3)c(C)c2c1=O,9,3,3,3,-2,.
COc1cc(OC)c(C2CC(=O)N3CN(c4ccccc4)CSC3=C2C#N)cc1OC (centres undefined),46,-4,23,16,5,.
SMILES,Diaph inh CS,p97 ATPase inh,G6PDH counter,UBC9 SUMO inh,HKDC1 inh,p97 inh conf
C=CC(=O)N=c1sc2ccccc2n1-c1ccccc1,5,18*,4,16,6,17*
O=S(=O)(Nc1ccc(Cl)cc1NS(=O)(=O)c1ccccc1)c1ccccc1,.,.,.,.,1,.
CCN1C(=O)c2ccc(-c3nc4ccccc4c(=O)o3)cc2C1=O,-39,24*,6,-9,4,6
Cc1[nH][nH]c(=O)c1C(c1ccc(-c2ccccc2C(=O)O)o1)c1c(C)[nH][nH]c1=O,38,22*,33,97,-2,24*
CCOc1ccc(NC(=O)CC2Nc3ccccc3NC2=O)cc1 (centres undefined),11,3,-1,24,16,.
Oc1cccc(/C=N/NC(=S)Nc2cccnc2)c1O,60*,18*,51*,-10,-1,35*
CC1(C)Nc2ccccc2C(=O)N1c1ccccc1,.,.,.,12,-5,.
CCOc1ccc(N2CC(C(=O)NCCCc3ccccc3)CC2=O)cc1 (centres undefined),.,.,.,.,-1,.
O=C(O)c1cccc(NC2=Nc3cccc4cccc2c34)c1,.,16*,.,21,-1,10
COc1cc(/C=N/NC(=O)c2cc(-c3ccco3)nc3ccccc23)cc(OC)c1O,.,16*,.,60,4,9
COc1cc(C(C)=O)ccc1OCC(O)CNCC1(N2CCCCC2)CCCCC1 (centres undefined),17,-2,2,1,4,.
Cc1ccc(C)c(S(=O)(=O)C(C#N)c2nc3ccccc3nc2N2CCCC2)c1 (centres undefined),43,19*,22,99,13,8
Oc1ccc(/C=N/NC(=S)Nc2cccnc2)c(O)c1O,.,20*,.,?,10,20*
Cc1ccc(C(=O)/C=C/N(C)C)o1,10,-4,5,-1,-6,.
CN(CC(=O)N(C)CC(=O)Nc1c(Cl)cccc1Cl)Cc1ccccc1F,.,.,.,.,-3,.
CCC(C)c1ccc(C2C3=C(Nc4nc(N)[nH]c(=O)c42)c2ccccc2C3=O)cc1 (centres undefined),.,15*,.,14,3,5
CSc1nnc(-c2ccccc2)c(-c2ccccc2)n1,.,-3,.,1,0,.
O=C(NN=C1CCN(Cc2ccccc2)CC1)c1cc2ccccc2cc1O,27,3,-3,87*,-1,.
N#CC1=C(N)NC(SCC(=O)c2ccc(Br)cc2)=C(C#N)C12CCCCC2,12,15*,-1,-19,1,6
Fc1c(F)c(F)c(/C=N/NC(=S)Nc2cccnc2)c(F)c1F,15,4,11,21,-5,.
COc1ccc(Sc2ccc(/C=C3\C(=O)NN(c4ccccc4)C3=O)o2)cc1,17,1,-6,21,18,.
C=CCNC(=O)C(C#N)c1nc2ccccc2nc1N1CCCCCC1 (centres undefined),45,21*,1,96,10,-2
O=C(CCl)Nc1ccccc1C(=O)NCc1ccccc1,9,18*,0,9,-2,16*

# Assay outcomes (PubChem BioAssay)
